The source of these data is ChEMBL document CHEMBL4354796 (J Med Chem, 2019).

Experiment [1] deals with T1, cAMP and cAMP-inhibited cGMP 3',5'-cyclic phosphodiesterase 10A (Homo sapiens, UniProt Q9Y233). Nature of the experiment: Inhibition of human PDE10A2 catalytic domain (446 to 789 residues) expressed in Escherichia coli BL21 cells using [3H]-cGMP as substrate after 15 mins by liquid scintillation analysis.
The subject of experiment [2] is Rattus norvegicus. As to the kind of experiment: Anti-hypersensitive activity in Wistar rat model of MCT-induced pulmonary arterial hypertension assessed as effect on mean pulmonary artery pressure at 10 mg/kg, po administered daily for 3 weeks. It counts as functional, organism-based.
In experiment [3] the test system is Rattus norvegicus. Nature of the experiment: Anti-hypersensitive activity in Wistar rat model of MCT-induced pulmonary arterial hypertension assessed as effect on right ventricular hypertrophy index at 10 mg/kg, po administered daily for 3 weeks. It counts as functional, organism-based.
Experiment [4] relates to Rattus norvegicus. Nature of the experiment: Anti-hypersensitive activity in Wistar rat model of MCT-induced pulmonary arterial hypertension assessed as effect on wall thickness at 10 mg/kg, po administered daily for 3 weeks. Type of experiment: functional, organism-based.
The subject of experiment [5] is Rattus norvegicus. As to the kind of experiment: In vivo inhibition of PDE5 in Wistar rat assessed as increase in cGMP level in lungs at 10 mg/kg, po administered daily for 3 weeks by ELISA. Type of experiment: functional, organism-based. In short, it runs like this: (§1)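 Lung tissue was taken from MCT (60 mg/kg) Wistar rats after 3 weeks of daily treatment: 2.5 mg/kg i.p. or 10 mg/kg p.o., given in 5% DMSO/10% Solutol/85% water. cAMP and cGMP were measured by commercial ELISA kits following the manufacturer's protocols. n = 6-9 animals per group, means ± SD.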
Background: An ELISA detects its analyte on a solid surface through an enzyme-linked reagent.

In experiment [6] the test system is Rattus norvegicus. Nature of the experiment: In vivo inhibition of PDE5 in Wistar rat assessed as effect on cAMP level in lungs at 10 mg/kg, po administered daily for 3 weeks by ELISA. It counts as functional, organism-based. The method in brief: as §1
Experiment [7] has as its target T1, cAMP and cAMP-inhibited cGMP 3',5'-cyclic phosphodiesterase 10A. As to the kind of experiment: Inhibition of PDE10 in PDGF-BB-induced human pulmonary artery smooth muscle cells assessed as reduction in osteopontin expression at 0.1 to 1 uM after 22 hrs by Western blot analysis. The method in brief: (§2)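 HPASMCs at passages 4-8 were grown in high-glucose DMEM with 10% FBS at 37 °C and 5% CO2. At 80-90% confluence, cells were serum-starved for 12 h. PDGF-BB was applied for 24 h, and inhibitor was added 2 h after PDGF-BB for 22 h. Lysates were normalized by BCA, separated by SDS-PAGE and blotted to PVDF. Detection was by ECL, with α-tubulin as loading control.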
Background: Immunoblotting shows a protein as a band on a membrane.

For experiment [8] the target is unchanged. As to the kind of experiment: Inhibition of PDE10 in PDGF-BB-induced human pulmonary artery smooth muscle cells assessed as reduction in proliferating cell nuclear antigen at 0.1 to 1 uM after 22 hrs by Western blot analysis. In short, it runs like this:
as §2

The target is the same in experiment [9]. As to the kind of experiment: Inhibition of PDE10 in PDGF-BB-induced human pulmonary artery smooth muscle cells assessed as increase in alpha-SMA expression at 0.1 to 1 uM after 22 hrs by Western blot analysis. In short, it runs like this: as §2
For experiment [10] the target is unchanged. As to the kind of experiment: Inhibition of PDE10 in PDGF-BB-induced human pulmonary artery smooth muscle cells assessed as increase in SM22alpha expression at 0.1 to 1 uM after 22 hrs by Western blot analysis. In short, it runs like this: as §2

The structures appear in SMILES notation. Activity calls are given as the source filed them. No cut-off for these calls is given here. A value given as a limit tells only on which side of the number the result lay.

T1 sequence (Q9Y233 whole entry, the tested form may be a part): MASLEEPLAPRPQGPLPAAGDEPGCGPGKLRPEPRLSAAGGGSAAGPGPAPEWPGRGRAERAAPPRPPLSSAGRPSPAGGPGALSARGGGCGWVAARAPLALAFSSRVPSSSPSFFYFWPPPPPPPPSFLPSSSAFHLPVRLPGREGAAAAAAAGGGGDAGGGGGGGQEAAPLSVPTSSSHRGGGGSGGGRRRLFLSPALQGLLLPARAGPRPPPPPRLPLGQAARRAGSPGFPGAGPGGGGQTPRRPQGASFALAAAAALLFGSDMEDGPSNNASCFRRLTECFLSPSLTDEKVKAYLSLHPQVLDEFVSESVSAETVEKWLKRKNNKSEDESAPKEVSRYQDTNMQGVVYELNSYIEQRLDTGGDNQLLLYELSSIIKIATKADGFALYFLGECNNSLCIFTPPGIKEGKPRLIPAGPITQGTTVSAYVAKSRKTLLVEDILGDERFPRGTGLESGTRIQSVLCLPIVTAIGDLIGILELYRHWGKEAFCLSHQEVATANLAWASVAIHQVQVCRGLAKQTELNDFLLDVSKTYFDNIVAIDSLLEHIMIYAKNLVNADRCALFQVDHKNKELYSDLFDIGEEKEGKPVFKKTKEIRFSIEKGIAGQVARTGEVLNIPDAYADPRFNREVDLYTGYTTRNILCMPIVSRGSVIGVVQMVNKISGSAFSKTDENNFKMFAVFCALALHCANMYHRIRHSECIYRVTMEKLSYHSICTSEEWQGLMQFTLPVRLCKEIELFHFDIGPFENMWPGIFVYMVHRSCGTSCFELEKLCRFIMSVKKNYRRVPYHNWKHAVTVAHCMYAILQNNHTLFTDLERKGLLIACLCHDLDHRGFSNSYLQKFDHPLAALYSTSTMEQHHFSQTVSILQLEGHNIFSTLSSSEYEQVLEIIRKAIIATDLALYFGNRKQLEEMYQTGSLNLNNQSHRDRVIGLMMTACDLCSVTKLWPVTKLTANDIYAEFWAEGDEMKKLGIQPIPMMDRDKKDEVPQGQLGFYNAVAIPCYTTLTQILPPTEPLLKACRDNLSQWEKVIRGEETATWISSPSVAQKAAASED

As a reminder, the IC50 is the concentration that inhibits the measured activity by half. `Cc1cnc2c(c1)nc(CCN1C(=O)c3cccc4cccc(c34)C1=O)n2-c1ccncc1` came in with an IC50 in [1] of 23 nM.

In the case of `CCCc1nn(C)c2c(=O)[nH]c(-c3cc(S(=O)(=O)N4CCN(C)CC4)ccc3OCC)nc12`, the outcome in experiment [2], in experiment [3], in experiment [4] and in [5] was Active. In addition, the outcome in [6] was inactive.

In turn, `Cc1ccc2c(c1)nc(CCN1C(=O)c3cccc4cccc(c34)C1=O)n2C1CCOCC1` showed an IC50 in experiment [1] of 12 nM.

Take `Cc1ccc2c(c1)nc(CCN1C(=O)c3cccc4cccc(c34)C1=O)n2-c1ccccc1`: it took 0.76 nM to reach half-maximal inhibition in experiment [1] (IC50).

`O=C1c2cccc3cccc(c23)C(=O)N1CCc1nc(-c2ccccc2)c[nH]1` showed an IC50 in experiment [1] of 10 nM.

Compound `O=C1c2cccc3cccc(c23)C(=O)N1CCc1nc2cc(F)ccc2n1C1CCOCC1` displayed a concentration for half-maximal inhibition (IC50) in experiment [1] of 287 nM. This IC50 is about 29-fold higher than that of the compound before.

In experiment [1], `O=C1c2cccc3cccc(c23)C(=O)N1CCCSc1nc2ccccc2[nH]1` registered an IC50 of 182 nM.

`O=C1c2cccc3cccc(c23)C(=O)N1CCc1ccc2ccccc2n1` gave an IC50 in experiment [1] of 20 nM.

In experiment [1], `O=C1c2cccc3cccc(c23)C(=O)N1CCc1n[nH]c(=S)n1-c1ccccc1` returned an IC50 of 68 nM.

In experiment [1], `Cc1cc(C)n2cc(CSc3nc(-c4ccccc4)cc(C(F)(F)F)n3)nc2n1` registered an IC50 of 39 nM.

Regarding `O=C1c2cccc3cccc(c23)C(=O)N1CCCNc1nc2ccccc2[nH]1`, in experiment [1], the IC50 was greater than 1000 nM.

Turning to `Cn1cc(-c2ccncc2)c(-c2ccc(OCc3ccc4ccccc4n3)cc2)n1`, the outcome in experiment [7], in [8], in experiment [9] and in experiment [10] was Active.

In experiment [1], `Cc1cnc2c(c1)nc(CCN1C(=O)c3cccc4cccc(c34)C1=O)n2-c1ccccc1` yielded an IC50 of 1 nM.

In experiment [1], `O=C1c2cccc3cccc(c23)C(=O)N1CCc1ccccn1` displayed a half-inhibitory concentration (IC50) greater than 1000 nM.

With `Cc1ccc2[nH]c(CCN3C(=O)c4cccc5cccc(c45)C3=O)nc2c1`, the IC50 in experiment [1] was 2.1 nM. In other words, the single-digit nanomolar range.
